Measurements: ChEMBL document CHEMBL3259808, “Optimization of antitrypanosomatid agents: identification of nonmutagenic drug candidates with in vivo activity” (J Med Chem, 2014)

Experiments:
[1] = tested on: Salmonella typhimurium; assay: Mutagenic activity in Salmonella typhimurium TA98 at 6 to 500 ug/plate by Ames test; format: toxicity, organism-based; conditions: salmonella enterica subsp. enterica serovar typhimurium
In short: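 Ames plate-incorporation assay with S. typhimurium TA98 in Vogel-Bonner E minimal glucose agar. Toxicity toward the bacteria was checked first. DMSO solutions were run in triplicate at five consecutive third-dilutions, starting at the highest non-toxic dose. Positive controls were 4-nitro-o-phenylenediamine (20.0 μg/plate) and 2-aminofluorene (10.0 μg/plate); DMSO was the negative control. Revertants were counted manually. A compound was called mutagenic when revertants were at least twice the negative control at two or more consecutive doses.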

[2] = tested on: Trypanosoma cruzi; assay: Antitrypanosomal activity against Trypanosoma cruzi Tulahuen 2 epimastigotes assessed as growth inhibition after 5 days; format: functional, organism-based; conditions: Trypanosoma cruzi, Tulahuen 2, 120 h
In short: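 Epimastigotes were grown axenically at 28 °C in BHI-tryptose with 5% FBS and seeded from a 5–7 day culture at 1 × 10⁶ cells/mL. Drug from a DMSO stock was added (final DMSO ≤0.4%; the control contained 0.4% DMSO). Duplicates were run. A600 was read at day 5, and % inhibition was calculated relative to day-0 and control readings. IC50 = concentration that halves the absorbance ratio.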

[3] = Stability of the compound in eumulgin HRE 40, sodium oleate, soya phosphatidylcholine, cholesterol, and phosphate buffer at pH 7.4 at 4 degC; format: physicochemical
In short: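 Storage stability of the compound in vehicle V2, a microemulsion of surfactant (Eumulgin HRE 40/sodium oleate/soya phosphatidylcholine, 10%), cholesterol oil phase (10%) and pH 7.4 phosphate buffer (80%), followed over 1 week at 4 °C.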

[4] = tested on: Trypanosoma cruzi; assay: Antitrypanosomal activity against Trypanosoma cruzi Sylvio X-10 amastigotes infected in African green monkey Vero cells assessed as eradication of amastigotes after 5 days by Giemsa staining-based assay; format: functional, organism-based; conditions: Sylvio X-10, Vero, 120 h
In short: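 VERO cells in RPMI 1640 with 10% hiFCS were allowed to adhere for 24 h at 37 °C in 5% CO₂, then infected with tissue-derived trypomastigotes at 10:1. Free parasites were washed off after 24 h, and cultures were treated at five compound doses (text gives 72 h / 5 days). Cultures were methanol-fixed and Giemsa-stained, and infected cells were counted among 300. Quadruplicates were run in three independent experiments. IC50/IC90 were obtained by sigmoidal regression.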

[5] = Stability of the compound in aqueous solution assessed as compound remaining at 1 mM at pH 7.4 after 1 hr by TLC analysis; format: physicochemical; conditions: aqueous solution, pH 7.4; read-out: Stability
In short: (§1)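 DMSO stocks diluted to final 1 mM in KCl·HCl pH 1.0, citrate pH 6.0, Tris·HCl pH 7.4 or borax·HCl pH 9.0 buffer. Incubated 1 h at 37 °C, then ethyl acetate extracts checked by TLC for decomposition products.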

[6] = Stability of the compound in aqueous solution assessed as compound remaining at 1 mM at 37 degC after 1 hr by TLC analysis in presence of rat liver microsomal fraction; conditions: microsomes, 1000 µM
In short: (§2)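 Rat liver cytosolic (100 000g supernatant) and microsomal (100 000g pellet, washed and resuspended in Tris·HCl) fractions, fresh or stored at −80 °C; protein measured by BCA. Compound incubated with the fraction 1 h at 37 °C and analysed by TLC of extracts.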

[7] = Selectivity index, ratio of IC50 for African green monkey Vero cells to IC50 for Trypanosoma cruzi Sylvio X-10 amastigotes; format: toxicity, cell-based; conditions: read-out: Ratio IC50
In short: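 VERO cytotoxicity: cells exposed 48 h at 37 °C, 5% CO2 to serial dilutions from a maximum of 2000 μM (DMSO stocks; DMSO <0.1% control); growth inhibition read by MTT at 570 nm. Amastigote IC50: Sylvio X-10-infected VERO cells, five doses, infected cells counted among 300 (Giemsa), quadruplicate, three experiments, sigmoidal fit. SI = IC50 VERO / IC50 amastigote.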

[8] = tested on: Salmonella typhimurium; assay: Mutagenic activity in Salmonella typhimurium TA1537 at 6 to 500 ug/plate by Ames test in presence of mouse liver S9 fraction; format: toxicity, organism-based; conditions: salmonella enterica subsp. enterica serovar typhimurium
In short: (§3)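 Plate-incorporation Ames test on minimal glucose agar with 500 μL Aroclor-treated mouse liver S9 added. DMSO solutions were tested at five consecutive 3-fold dilutions from the highest non-toxic dose, in triplicate, with a DMSO negative control. Revertants were counted manually; a compound was scored mutagenic when revertants were at least twice the negative control for two or more consecutive doses.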

[9] = tested on: Salmonella typhimurium; assay: Mutagenic activity in Salmonella typhimurium TA100 at 6 to 500 ug/plate by Ames test; format: toxicity, organism-based; conditions: salmonella enterica subsp. enterica serovar typhimurium
In short: (§4)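 Direct plate incubation on minimal glucose agar (Vogel-Bonner E). Compound toxicity to the bacteria was checked first. DMSO solutions were tested at five consecutive 3-fold dilutions, starting from the highest non-toxic dose, in triplicate, without metabolic activation. DMSO served as negative control. Revertants were counted manually; mutagenic = revertants at least double the negative control at two or more consecutive doses.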

[10] = tested on: Salmonella typhimurium; assay: Mutagenic activity in Salmonella typhimurium TA100 at 6 to 500 ug/plate by Ames test in presence of mouse liver S9 fraction; format: toxicity, organism-based; conditions: salmonella enterica subsp. enterica serovar typhimurium; in short: as §3
[11] = tested on: Trypanosoma cruzi; assay: (§5) Antitrypanosomal activity against Trypanosoma cruzi CL Brener infected in BALB/c mouse assessed as mouse survival at 107 umol/kg/day, po administered in cholesterol/surfactant/phosphate buffer in 19 day schedule including 5 days of dosing 2 days of resting and final 4 days of dosing measured up to 60 days relative to control; format: functional
In short: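 Oral gavage of infected male BALB/c mice at 50 mg/kg/day in cholesterol/surfactant/phosphate buffer pH 7.4 microemulsion, from day 6 postinfection. Schedule: 5 days dosing, 2 rest, 5 dosing, 2 rest, 4 dosing. n = 6/group, with vehicle controls. Parasitemia was read weekly in tail-vein blood for 60 days and mortality recorded.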

[12] = Selectivity index, ratio of IC50 for mouse J774.1 cells to IC50 for Trypanosoma cruzi Sylvio X-10 amastigotes; format: toxicity; conditions: read-out: Ratio IC50
In short: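 J774.1 macrophages grown in DMEM with 10% heat-inactivated FCS and allowed to attach 48 h, then exposed 48 h at 37 °C to 12.5–400.0 μM. Triplicates. MTT 0.1 mg/mL for 3 h, read at 560 nm; IC50 by linear regression against the solvent control. SI = IC50 J774.1 / parasite IC50 (Sylvio X-10 amastigotes or Tulahuen 2 epimastigotes, the latter measured by A600 growth inhibition at day 5).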

[13] = Stability of the compound in aqueous solution assessed as compound remaining at 1 mM at pH 9 after 1 hr by TLC analysis; format: physicochemical; conditions: aqueous solution, pH 9; read-out: Stability; in short: as §1
[14] = tested on: Salmonella typhimurium; assay: Mutagenic activity in Salmonella typhimurium TA102 at 6 to 500 ug/plate by Ames test in presence of mouse liver S9 fraction; format: toxicity, organism-based; conditions: salmonella enterica subsp. enterica serovar typhimurium; in short: as §3
[15] = tested on: Salmonella typhimurium; assay: Mutagenic activity in Salmonella typhimurium TA1535 at 6 to 500 ug/plate by Ames test in presence of mouse liver S9 fraction; format: toxicity, organism-based; conditions: salmonella enterica subsp. enterica serovar typhimurium; in short: as §3
[16] = tested on: Salmonella typhimurium; assay: Mutagenic activity in Salmonella typhimurium TA1535 at 6 to 500 ug/plate by Ames test; format: toxicity, organism-based; conditions: salmonella enterica subsp. enterica serovar typhimurium; in short: as §4
[17] = tested on: Salmonella typhimurium; assay: Mutagenic activity in Salmonella typhimurium TA1537 at 6 to 500 ug/plate by Ames test; format: toxicity, organism-based; conditions: salmonella enterica subsp. enterica serovar typhimurium; in short: as §4
[18] = tested on: Trypanosoma cruzi; assay: as §5, with “peak of maximum parasitemia” for “mouse survival”; format: functional
In short: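 Male BALB/c mice (n = 6/group) were infected i.p. with 10³ blood trypomastigotes. From day 6 they were dosed orally in microemulsion vehicle on a schedule of 5 days on, 2 off, 5 on, 2 off, 4 on. Controls received vehicle. Parasitemia was counted weekly in tail-vein blood for 60 days, and mortality was recorded.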

[19] = tested on: Salmonella typhimurium; assay: Mutagenic activity in Salmonella typhimurium TA102 at 6 to 500 ug/plate by Ames test; format: toxicity, organism-based; conditions: salmonella enterica subsp. enterica serovar typhimurium; in short: as §4
[20] = Stability of the compound in aqueous solution assessed as compound remaining at 1 mM at pH 6 after 1 hr by TLC analysis; format: physicochemical; conditions: aqueous solution, pH 6; read-out: Stability; in short: as §1
[21] = tested on: Mus musculus; assay: Toxicity in BALB/c mouse assessed as mortality at 100 mg/kg/day, po for 14 days; format: organism-based; design: route oral; conditions: in vivo, 336 h
In short: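 Uninfected female BALB/c mice (n = 2/group) received intragastric gavage daily for 14 days in saline/Tween 80 (4:1). They were weighed and monitored daily, then sacrificed for macroscopic necropsy of organs.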

[22] = Stability of the compound in aqueous solution assessed as compound remaining at 1 mM at 37 degC after 1 hr by TLC analysis in presence of rat liver cytosolic fraction; format: ADME; conditions: cytosol, 1000 µM; in short: as §2
[23] = tested on: Trypanosoma cruzi; assay: Antitrypanosomal activity against Trypanosoma cruzi CL Brener infected in BALB/c mouse assessed as peak of maximum parasitemia at 192 umol/kg/day, po for 14 days administered in saline and tween 80 measured up to 60 days relative to control; format: functional
In short: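 Male BALB/c mice (30 days old, 25–30 g, SPF) were infected i.p. with 10³ blood trypomastigotes, n = 8/group. Daily oral gavage in saline/Tween 80 (4:1) ran for 14 days from day 6 post-infection; controls received vehicle only. Parasitemia was counted weekly in tail-vein blood by hemocytometer for 60 days, and survival was recorded.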

[24] = tested on: Trypanosoma cruzi; assay: Antitrypanosomal activity against Trypanosoma cruzi CL Brener infected in BALB/c mouse assessed as mouse survival at 192 umol/kg/day, po for 14 days administered in saline and tween 80 measured up to 60 days relative to control; format: functional
[25] = tested on: Trypanosoma cruzi; assay: Antitrypanosomal activity against Trypanosoma cruzi Sylvio X-10 amastigotes infected in African green monkey Vero cells assessed as eradication of amastigotes after 72 hrs by Giemsa staining-based assay; conditions: Trypanosoma cruzi, Sylvio X-10, Vero, 72 h

For `Br.C=CCn1c(-c2ccc3ccccc3c2)cs\c1=N/N=C/C=C/c1ccco1`, the Activity [1] was “Non-toxic”, the IC50 [2] was 2.4 µM and the Stability [3] was “Stable”. For the same compound, the IC50 [4] was less than 0.21 µM, the remaining at 1 h, 1000 µM [5] was greater than 95% and the Stability [6] was “Stable”. The selectivity ratio [7] was greater than 1000, the Activity [8] was “Non-toxic” and the Activity [9] was “Non-toxic”. For the same compound, the Activity [10] was “Non-toxic”, the survival at 107 µmol/kg [11] was 100% and the selectivity ratio [12] was greater than 120. For the same compound, the remaining at 1 h, 1000 µM [13] was greater than 95%, the Activity [14] was “Non-toxic” and the Activity [15] was “Non-toxic”. For the same compound, the Activity [16] was “Non-toxic”, the Activity [17] was “Non-toxic” and the Time [18] was 42 days. The Activity [19] was “Non-toxic”, the remaining at 1 h, 1000 µM [20] was greater than 95% and the Activity [21] was “Non-toxic”. The Stability [22] was “Stable”.
With `O=C(Cn1ccnc1[N+](=O)[O-])NCc1ccccc1` [BENZNIDAZOLE] the IC50 [2] was 7 µM, the Time [23] was 42 days and the selectivity ratio [7] was 300. The survival at 192 µmol/kg [24] was 100% and the IC50 [25] was 3.3 µM.
